KCNQ1 inh: blocks the human KCNQ1 potassium channel. CHO-K1 KCNQ1, FluxOR thallium flux fluorescence; hits give high values. P51787. B-score at 10 µM. AID 2642. hit rate 1.3% among 310,000;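 active = compounds whose thallium flux B-score, printed positive for inhibition, exceeds three library SD while starting fluorescence stays within three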;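 also: channel opened by potassium depolarization with thallium stimulus after 20 min compound exposure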
KCNQ1 pot: potentiators or activators of human KCNQ1 potassium channel | P51787 | hit rate 0.35% among 310,000 | CHO-K1 KCNQ1, thallium flux FluxOR fluorescence; hits give high values | B-score at 10 µM;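 active = fluorescence ratio B-score, a plate-corrected score, at least three library SD, with initial intensity B-score within 5 SD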
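System: CHO-K1 cells stably expressing KCNQ1 / Medium: assay buffer for compound exposure, DMSO matched across wells / Reagent: thallium- and potassium-containing depolarizing buffer / Compound: one concentration, matched DMSO / Incubation: 20 min compound pretreatment at room temperature / Measured by: kinetic FluxOR fluorescence, 10 s baseline plus 110 s post-stimulus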
KCNK3 block: human KCNK3 channel inhibition, primary screen. B-score at 10 µM. CHO-KCNK3 thallium flux, FluxOR fluorescence; hits give low values. hit rate 0.84% among 340,000. O14649. AID 602410;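 active = B-score under library mean minus 4 SD, starting fluorescence ratio at most library mean plus 5 SD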;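 also: more negative B-score means stronger inhibition of thallium flux through KCNK3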
hERG rescue: hERG (human) protection from proarrhythmic block. AID 1511. hit rate 0.51% among 310,000. Q12809. CHO-hERG, FluxOR thallium flux, dofetilide IC70 present. activation (rescue from dofetilide block), less the hit threshold, % at 10 µM;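 active = activation above the mean of controls blocked by dofetilide plus 5 SD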;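 also: thallium influx through hERG after potassium depolarization seen as dye fluorescence rise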
Kir21 inh: Kir2.1 (mouse) channel inhibition; hit rate 0.85% among 310,000; HEK293-Kir2.1, FluxOR thallium flux fluorescence; hits give low values; AID 1672; P35561; B-score at 10 µM;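 active = fluorescence ratio B-score at or below minus 3 SD of library scores, with starting-brightness B-score within 2 SD, cut at about -4.2 in these data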;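 also: channel flux triggered by added potassium and thallium sulfate stimulus; B-score of peak minus minimum fluorescence over baseline after thallium stimulus; more negative B-score means stronger Kir2.1 block with less thallium influx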
Target sequence (P35561 whole entry, looked up): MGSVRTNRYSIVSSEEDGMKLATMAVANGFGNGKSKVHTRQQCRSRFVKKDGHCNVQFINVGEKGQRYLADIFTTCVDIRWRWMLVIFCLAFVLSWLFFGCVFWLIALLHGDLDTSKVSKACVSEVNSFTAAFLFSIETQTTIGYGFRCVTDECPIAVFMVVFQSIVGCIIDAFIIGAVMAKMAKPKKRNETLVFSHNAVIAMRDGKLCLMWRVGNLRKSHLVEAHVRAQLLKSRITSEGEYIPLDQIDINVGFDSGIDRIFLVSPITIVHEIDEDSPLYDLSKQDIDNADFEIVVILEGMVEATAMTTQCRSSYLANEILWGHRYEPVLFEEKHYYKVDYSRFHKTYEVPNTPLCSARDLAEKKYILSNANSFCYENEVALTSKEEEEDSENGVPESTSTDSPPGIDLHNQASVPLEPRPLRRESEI
KCNK9 inh: inhibitors of human KCNK9 two-pore domain potassium channel. Q9NPC2. HEK293 KCNK9, FluxOR thallium flux fluorescence; hits give low values. B-score at 10 µM. hit rate 1.2% among 310,000. AID 488922;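 active = ratio B-score over 3 SD below the library mean, with starting fluorescence within 5 SD of its mean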;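 also: negative B-score means less thallium flux so channel inhibition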
Each line names hits and unclear results; the compound was inactive in the other large screens. Most compounds without a hit are left out; they make up all but 3.7% or so of the library.

O=S(=O)(NCc1csc(-c2ccccc2)n1)c1ccc(Cl)s1	Kir21 inh -4.6
O=C(O)Cc1ccc(NC(=O)C2CC=CCC2C(=O)O)cc1 (stereo unspecified)	hERG rescue 8.7 (no result: KCNK3 block)
Cc1ccc(Cl)cc1-n1c(SCC(=O)NCCC2=CCCCC2)nc2n[nH]c(C)c2c1=N	KCNK9 inh -7.2
Cc1ccccc1OC(C)C(=O)NCCC1=CCCCC1 (stereo unspecified)	Kir21 inh -8.9
COc1ccc(-c2c(C)nn(-c3ccccc3)c2N)cc1OC	hERG rescue 4.7
Cn1c(=O)n(C)c2cc(NC(=O)c3ccccc3[N+](=O)[O-])c(Br)cc21	none
Cc1cc(C)n2nc(SCC(=O)N3CC(C)CC(C)C3)nc2n1 (stereo unspecified)	none (no result: KCNQ1 inh, KCNQ1 pot, hERG rescue, Kir21 inh, KCNK9 inh)
Cc1ccc(-c2cc(C(=O)N/N=C/C(Br)=C/c3ccccc3)n[nH]2)o1	KCNK9 inh -7.05
CCOC(=O)C(=CNc1cc(C)ccn1)C(=O)OCC	hERG rescue 5.1
O=C(COC(=O)c1cc(Cl)ccc1[N+](=O)[O-])NCc1ccc(Cl)cc1Cl	KCNK9 inh -7.3
NC(=O)C[n+]1cccc(CNC(=O)c2ccc(OC(F)F)cc2)c1	hERG rescue 4.6
Oc1ccc(Cl)cc1CNc1cccc2cccnc12	KCNK9 inh -7.7
COc1ccccc1-c1nc2cc3ccccc3cc2nc1-c1ccccc1	KCNQ1 inh 9
Cc1c(CNCCC2=CCCCC2)c(C(=O)O)c(C)n1Cc1ccccc1	hERG rescue 6.6
COc1cc(CSC)nc(-c2ccccc2)n1	none
Nn1c(Cc2cccc3ccccc23)nnc1SCCOc1ccc(Br)cc1	none
O=C(CCSc1nc2ccccc2o1)Nc1ccccc1	none
COc1ccc(Cl)cc1NC(=O)COC(=O)CCc1cc(OC)c(OC)c(OC)c1	Kir21 inh -4.9
O=C(Cc1ccc(F)cc1)NC1CCS(=O)(=O)C1 (stereo unspecified)	none
NS(=O)(=O)c1ccc(NC(=S)Nc2ccc(OCc3ccccc3)cc2)cc1	KCNQ1 pot 30
O=C(N/N=C/c1cc([N+](=O)[O-])ccc1O)c1ccc(COc2ccc3c(c2)CCC3)o1	hERG rescue 14.2
COc1ccccc1C(=O)NNC(=S)NC(=O)c1sc2ccccc2c1Cl	KCNQ1 pot 25, hERG rescue 25
COc1ccc(NC(=O)C(=O)N2N=C(C(C)C)CC2(O)C(F)(F)F)cc1 (stereo unspecified)	KCNQ1 inh 6
CN1C(=O)Cc2cc(S(=O)(=O)Nc3ccc(N4CCOCC4)cc3)ccc21	none
CCCCCCCNC(=O)C1(CC2CC(c3ccc(Cl)cc3)=NO2)CCN(C(=O)OC(C)(C)C)CC1 (stereo unspecified)	KCNQ1 inh 8
COc1ccc(CNCCC(c2ccccc2)c2ccc3c(c2)OCO3)cc1 (stereo unspecified)	Kir21 inh -8.08
O=[N+]([O-])c1ccc(-c2ccc(/C=N/n3cnnc3)o2)c(Br)c1	hERG rescue 7.5
C=C(C)CNC(=S)N1CCNC(=O)C1CC(=O)OC (stereo unspecified)	none
CCc1ccc(OCc2cnc(Cl)s2)cc1	none
O=C(CN1CCOCC1)NNc1nc(-c2ccccc2)c2cc(Br)ccc2n1	KCNQ1 inh 7
O=C(NCCc1ccc(Cl)cc1)C1COc2ccccc2O1 (stereo unspecified)	Kir21 inh -4.7
Brc1ccc(OCc2ccccc2)c(CNCc2ccncc2)c1	Kir21 inh -5.28
O=C(Nc1ccn(CCCNCC2CCCO2)c(=O)n1)OCc1ccccc1 (stereo unspecified)	none (no result: KCNQ1 inh, KCNQ1 pot, hERG rescue, Kir21 inh, KCNK9 inh)
COc1cccc(NC(=O)c2ccccc2)c1	none (no result: KCNQ1 inh, KCNQ1 pot, hERG rescue, Kir21 inh, KCNK9 inh)
C=Cc1ccc(Cn2nc(-c3ccccc3)ccc2=O)cc1	none
COC(=O)c1ccc(CSc2nc3ccccc3c(=O)n2CC(C)C)o1	KCNK9 inh -7.3
CCOC(=O)c1sc2nccc(N(C)C)c2c1N=CNOCc1ccccc1	none (no result: KCNQ1 inh, KCNQ1 pot, hERG rescue, Kir21 inh, KCNK9 inh)
C=CCNCCCOc1ccc(C(C)(C)c2ccccc2)cc1	Kir21 inh -8.6
CCc1ccc(S(=O)(=O)NCc2csc(-c3ccccc3)n2)s1	Kir21 inh -6.3
O=C1Nc2ccc(Cl)cc2[C@@](C#CC2CC2)(C(F)(F)F)O1	KCNK9 inh -8.7 (no result: KCNK3 block)
CCC(C)NC(=S)N1CCN(C(c2ccccc2)c2ccccc2)CC1 (stereo unspecified)	KCNK9 inh -7.7
CSc1nnc2n(C)c3c(c(=O)n12)C1(CCCC1)Cc1ccccc1-3	KCNK9 inh -7.2
O=C(Nc1ccccc1N1CCCC1)C1CCN(S(=O)(=O)c2cccc(C(F)(F)F)c2)CC1	none
CCOc1ccc(-n2c(-c3ccccc3)c[n+]3c2CCCCC3)cc1	KCNQ1 inh 8
Nc1cc2c(cc1Cl)-c1ccc(Cl)cc1C2=O	none (no result: KCNQ1 inh, KCNQ1 pot, hERG rescue, Kir21 inh, KCNK9 inh)
Cc1ccc(CN2C(=O)C(Cc3ccccc3)Nc3ncnc(N4CCN(c5ccccc5)CC4)c32)cc1 (stereo unspecified)	none
CNC(=O)CSc1nnc(-c2ccco2)n1-c1ccc(C)cc1	hERG rescue 48
CCOc1ccc(C(=O)CSc2nnc(C3CC3)n2C)cc1	hERG rescue 6.4
CCOC(=O)C(=CNc1ccc(Oc2cccnc2)nc1)C(=O)OCC	hERG rescue 4.6
O=C(NC(=S)N1CCN(c2ccc(Cl)cc2[N+](=O)[O-])CC1)c1cccs1	KCNQ1 pot 20, hERG rescue 6.3
CC(CCc1ccccc1)NC(=O)c1ccc(NC(=O)c2cccc(Br)c2)cc1 (stereo unspecified)	KCNK9 inh -7.43
COc1ccc(C(=O)C(CCCCC(CN(C)C)C(=O)c2ccc(OC)cc2)CN(C)C)cc1 (stereo unspecified)	none
Cc1ccc(C(=O)NCC(=O)OC(C)C(=O)NCCC2=CCCCC2)cc1C (stereo unspecified)	none
COc1cc(/C=N/NC(=O)c2ccc([N+](=O)[O-])cc2Cl)cc(Br)c1O	none
CCOC(=O)CSc1nc2ccccc2c(=O)n1CC(C)C	none
COc1ccc(C(=O)Nn2c(SCC(=O)NC3CCCCC3)nc3ccccc3c2=O)cc1	none
Cc1ccc(O)c(C(=O)CC(=O)c2ccccc2Cl)c1	KCNQ1 pot 13, hERG rescue 45.4
NC(=O)c1cccc2c1C(=O)N(C1CCCCC1)C2	none
Cc1cc(=O)oc2cc(NC(=O)COc3ccccc3[N+](=O)[O-])ccc12	none (no result: KCNQ1 inh, KCNQ1 pot, hERG rescue, Kir21 inh, KCNK9 inh)
O=[N+]([O-])/C(C(Cl)=C(Cl)Cl)=C(\Sc1ccccc1)N1CCCCC1	none
CC(=O)N1CC2([N+](=O)[O-])CN(C(C)=O)CC([N+](=O)[O-])(C1)C2(C)C	none

Compound activity from PubChem BioAssay.
